Test results from ChEMBL document CHEMBL3272308, “Pharmacological effects of introducing a double bond into a binding site of oxytocin. Analogues with L-3,4-dehydroproline in position 7” (1977).
*1 amine or outer side, *2 acyl side, *3 side chain or, on linkers, in order; H or OH if unused. Where a SMILES comes first, the peptide text is derived from it. Bridges are numbered along the chain shown (N, C = ends). [ ]: non-standard residue; d: D form. X1 = O=C([C@H](O)CS[*:2])[*:1]; ΔPro = O=C(O)[C@@H]1C=CCN1

Columns and labels:
Gallus gallus = organism: Gallus gallus; assay: Vasodepressor activity in fowl; format: functional
Rattus norvegicus [1] = organism: Rattus norvegicus; assay: Antidiuretic activity in rat; format: functional, Urine
Rattus norvegicus [2] = organism: Rattus norvegicus; assay: Ratio of oxytocin to compound for antidiuretic activity in rat; format: functional, Urine
Rattus norvegicus [3] = organism: Rattus norvegicus; assay: Activity at uterotonic receptor in rat uterus assessed as uterotonic activity; format: tissue-based
Procedure, shortened: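 Isolated female rat uterine horn in the bathing fluid used for the oxytocic assay. Isometric contractions were recorded at a baseline tension of 1 g. Cumulative dose-response curves (van Rossum) were built by raising doses geometrically until a maximal response, alternating oxytocin and analogue on the same horn with return to baseline between runs. pD2 is the negative log of the concentration giving 50% of maximum.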

Rattus norvegicus [4] = organism: Rattus norvegicus; assay: Pressor activity in rat; format: functional

Structure (SMILES): CC[C@H](C)[C@@H]1NC(=O)[C@H](Cc2ccc(O)cc2)NC(=O)[C@@H](N)CSSC[C@@H](C(=O)N2CC=C[C@H]2C(=O)N[C@@H](CC(C)C)C(=O)NCC(N)=O)NC(=O)[C@H](CC(N)=O)NC(=O)[C@H](CCC(N)=O)NC1=O
- Activity (Gallus gallus): 548 U/mg
- Activity (Rattus norvegicus [1]): 5.9 U/mg
- Ratio (Rattus norvegicus [2]): 2
- Activity (Rattus norvegicus [3]): 1070 U/mg

Structure (SMILES): CC[C@H](C)[C@@H]1NC(=O)[C@H](Cc2ccc(O)cc2)NC(=O)CCSSC[C@@H](C(=O)N2CC=C[C@H]2C(=O)N[C@@H](CC(C)C)C(=O)NCC(N)=O)NC(=O)[C@H](CC(N)=O)NC(=O)[C@H](CCC(N)=O)NC1=O
- Activity (Gallus gallus): 1008 U/mg
- Activity (Rattus norvegicus [1]): 23.3 U/mg
- Activity (Rattus norvegicus [3]): 1070 U/mg

Structure (SMILES): CC[C@H](C)[C@@H]1NC(=O)[C@H](Cc2ccc(O)cc2)NC(=O)CCSSC[C@H](C(=O)N2CCC[C@H]2C(=O)N[C@@H](CC(C)C)C(=O)NCC(N)=O)NC(=O)[C@H](CC(N)=O)NC(=O)[C@H](CCC(N)=O)NC1=O
- Activity (Rattus norvegicus [3]): 803 U/mg

Structure (SMILES): CC[C@H](C)[C@@H]1NC(=O)[C@H](Cc2ccc(O)cc2)NC(=O)[C@H](O)CSSC[C@@H](C(=O)N2CCC[C@H]2C(=O)N[C@@H](CC(C)C)C(=O)NCC(N)=O)NC(=O)[C@H](CC(N)=O)NC(=O)[C@H](CCC(N)=O)NC1=O (YIQNCPLG-NH2; linker N-5 via X1)
- Activity (Gallus gallus): 1778 U/mg
- Activity (Rattus norvegicus [1]): 16.6 U/mg
- Activity (Rattus norvegicus [3]): 1280 U/mg
- Activity (Rattus norvegicus [4]): 14.7 U/mg

Structure (SMILES): CC[C@H](C)[C@@H]1NC(=O)[C@H](Cc2ccc(O)cc2)NC(=O)[C@H](O)CSSC[C@@H](C(=O)N2CC=C[C@H]2C(=O)N[C@@H](CC(C)C)C(=O)NCC(N)=O)NC(=O)[C@H](CC(N)=O)NC(=O)[C@H](CCC(N)=O)NC1=O (YIQNC[ΔPro]LG-NH2; linker N-5 via X1)
- Activity (Gallus gallus): 1295 U/mg
- Activity (Rattus norvegicus [1]): 76.7 U/mg
- Activity (Rattus norvegicus [3]): 880 U/mg

Structure (SMILES): CC[C@H](C)[C@@H]1NC(=O)[C@H](Cc2ccc(O)cc2)NC(=O)CCSSC[C@@H](C(=O)N2CCC[C@H]2C(=O)N[C@@H](CC(C)C)C(=O)NCC(N)=O)NC(=O)[C@H](CC(N)=O)NC(=O)[C@H](CCC(N)=O)NC1=O [DEMOXYTOCIN]
- Activity (Gallus gallus): 975 U/mg
- Activity (Rattus norvegicus [1]): 19 U/mg
- Activity (Rattus norvegicus [4]): 1.44 U/mg

Structure (SMILES): CC[C@H](C)[C@@H]1NC(=O)[C@H](Cc2ccc(O)cc2)NC(=O)[C@@H](N)CSSC[C@@H](C(=O)N2CCC[C@H]2C(=O)N[C@@H](CC(C)C)C(=O)NCC(N)=O)NC(=O)[C@H](CC(N)=O)NC(=O)[C@H](CCC(N)=O)NC1=O [OXYTOCIN]
- Activity (Gallus gallus): 507 U/mg
- Activity (Rattus norvegicus [1]): 2.7 U/mg
- Activity (Rattus norvegicus [3]): 546 U/mg
- Activity (Rattus norvegicus [4]): 3.1 U/mg
